Data set [1] has as its target Kynurenine/alpha-aminoadipate aminotransferase, mitochondrial (Rattus norvegicus, UniProt Q64602). Briefly: Inhibition of rat recombinant KAT2 assessed as conversion of L-kynurenine into kynurenic acid after 15 to 20 hrs. A digest of the protocol:
(§1)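 Human and rat KAT II enzyme assays run with 30 nM enzyme; IC50 reported as geometric mean of at least three independent determinations (some n = 1 or 2).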

The target in data set [2] is T1, Kynurenine/alpha-aminoadipate aminotransferase, mitochondrial (Homo sapiens, UniProt Q8N5Z0). Briefly: Inhibition of human recombinant KAT2 assessed as conversion of L-kynurenine into kynurenic acid after 15 to 20 hrs. The gist of the method: as §1
Target sequence in this assay (Q8N5Z0 whole entry): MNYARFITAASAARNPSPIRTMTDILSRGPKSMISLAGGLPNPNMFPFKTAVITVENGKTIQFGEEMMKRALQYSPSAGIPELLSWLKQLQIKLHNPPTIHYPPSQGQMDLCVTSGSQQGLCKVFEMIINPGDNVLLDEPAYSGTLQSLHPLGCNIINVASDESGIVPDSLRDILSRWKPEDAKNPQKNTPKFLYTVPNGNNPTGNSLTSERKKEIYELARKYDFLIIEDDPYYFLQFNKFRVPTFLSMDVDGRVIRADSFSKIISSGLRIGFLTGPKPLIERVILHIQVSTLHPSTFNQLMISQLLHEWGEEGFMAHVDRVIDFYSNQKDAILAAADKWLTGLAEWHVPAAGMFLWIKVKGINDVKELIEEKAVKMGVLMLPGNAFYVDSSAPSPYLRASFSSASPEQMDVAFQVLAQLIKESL
Data set [3] deals with T1, Kynurenine/alpha-aminoadipate aminotransferase, mitochondrial. Briefly: Ratio of Kinact to Ki for human recombinant KAT2 using L-kynurenine as substrate. The gist of the method: (§2)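 Second-order rate constant kinact/Ki determined for human and rat KAT II; values are geometric or arithmetic means of at least three experiments (some n = 2).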
Target sequence in this assay (Q8N5Z0 30-425 limits assumed): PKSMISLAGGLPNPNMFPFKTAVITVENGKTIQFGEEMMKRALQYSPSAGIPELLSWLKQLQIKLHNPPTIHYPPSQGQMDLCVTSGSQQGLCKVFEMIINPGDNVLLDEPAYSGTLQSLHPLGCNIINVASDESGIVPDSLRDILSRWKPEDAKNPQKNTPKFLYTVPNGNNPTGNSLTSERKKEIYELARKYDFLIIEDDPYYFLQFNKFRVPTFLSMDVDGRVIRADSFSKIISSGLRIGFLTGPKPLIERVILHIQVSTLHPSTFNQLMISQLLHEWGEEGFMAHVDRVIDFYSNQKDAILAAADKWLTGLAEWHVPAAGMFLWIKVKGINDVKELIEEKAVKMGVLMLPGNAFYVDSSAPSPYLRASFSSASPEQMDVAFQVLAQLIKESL
The target of data set [4] is Kynurenine/alpha-aminoadipate aminotransferase, mitochondrial (Rattus norvegicus) (UniProt Q64602). Briefly: Ratio of Kinact to Ki for rat recombinant KAT2 using L-kynurenine as substrate. A digest of the protocol: as §2
Chain of Kynurenine/alpha-aminoadipate aminotransferase, mitochondrial (Rattus norvegicus) (Q64602 30-425 limits assumed): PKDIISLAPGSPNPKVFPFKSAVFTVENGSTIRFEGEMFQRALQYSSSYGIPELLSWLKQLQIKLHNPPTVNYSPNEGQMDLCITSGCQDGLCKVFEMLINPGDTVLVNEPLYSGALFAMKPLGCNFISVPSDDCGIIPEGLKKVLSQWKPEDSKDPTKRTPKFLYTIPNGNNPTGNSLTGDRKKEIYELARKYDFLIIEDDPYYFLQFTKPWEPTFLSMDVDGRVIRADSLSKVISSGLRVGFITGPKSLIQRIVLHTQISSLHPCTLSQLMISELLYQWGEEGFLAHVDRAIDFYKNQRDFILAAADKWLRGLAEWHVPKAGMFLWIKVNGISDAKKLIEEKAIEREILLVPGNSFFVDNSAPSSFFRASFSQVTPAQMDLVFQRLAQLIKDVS
Data set [5] in a line: Lipophilicity, log D of the compound. Format: physicochemical. The note with it: octanol/water.
Data set [6] in a line: Fraction unbound in rat brain at 1 uM by equilibrium dialysis method. Format: ADME, tissue-based.
Data set [7] can be described thus: Drug level in Sprague-Dawley rat cerebrospinal fluid at 10 mg/kg, sc after 0.25 hrs. As to conditions: read-out: Drug uptake. Further details: dose 10 mg/kg, route subcutaneous. Format: ADME, organism-based. The gist of the method:
(§3)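 Rats dosed 10 mg/kg subcutaneously; drug levels measured in CSF and plasma/brain at 0.25 h post-dose; free levels derived using measured rat brain and plasma unbound fractions.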

Data set [8] can be described thus: Inhibition of human KAT4.
A short description of data set [9]: Ratio of free drug level in plasma to brain in Sprague-Dawley rat at 10 mg/kg, sc after 0.25 hrs. The format is ADME, organism-based. The note with it: in vivo. Further details: dose 10 mg/kg, route subcutaneous. A digest of the protocol: (§4)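 Rat dosed 10 mg/kg sc; drug concentrations in plasma, brain and CSF measured at 0.25 h. Free plasma and free brain levels corrected using fraction unbound from rat plasma protein binding and brain binding assays. Exposure ratios taken from free plasma, free brain and CSF concentrations.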

Data set [10] addresses Kynurenine--oxoglutarate transaminase 3 (Homo sapiens, UniProt Q6YP21). Briefly: Inhibition of human KAT3.
The test system of data set [11] is Rattus norvegicus. Briefly: Reduction of […] level in freely moving Sprague-Dawley rat dialysates from prefrontal cortex at 10 mg/kg, sc after 20 hrs by microdialysis analysis. The format is functional, organism-based. Further details: dose 10 mg/kg. The gist of the method: (§5)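 Freely moving rats given 10 mg/kg sc at time 0; KYNA in prefrontal cortex dialysates monitored over time by microdialysis; expressed as percent of each animal's basal KYNA, means ± SEM, n = 11–14 per group.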

The subject of data set [12] is Rattus norvegicus. Briefly: Reduction of […] level in freely moving Sprague-Dawley rat dialysates from prefrontal cortex at 10 mg/kg, sc after 1 hr by microdialysis analysis relative to control. The format is functional. As to conditions: route subcutaneous. Further details: scale not given: the % may be the effect or the level left. The gist of the method: as §5

Data set [13] has as its target T2, Kynurenine--oxoglutarate transaminase 1 (Homo sapiens, UniProt Q16773).
T2 sequence (Q16773 whole entry): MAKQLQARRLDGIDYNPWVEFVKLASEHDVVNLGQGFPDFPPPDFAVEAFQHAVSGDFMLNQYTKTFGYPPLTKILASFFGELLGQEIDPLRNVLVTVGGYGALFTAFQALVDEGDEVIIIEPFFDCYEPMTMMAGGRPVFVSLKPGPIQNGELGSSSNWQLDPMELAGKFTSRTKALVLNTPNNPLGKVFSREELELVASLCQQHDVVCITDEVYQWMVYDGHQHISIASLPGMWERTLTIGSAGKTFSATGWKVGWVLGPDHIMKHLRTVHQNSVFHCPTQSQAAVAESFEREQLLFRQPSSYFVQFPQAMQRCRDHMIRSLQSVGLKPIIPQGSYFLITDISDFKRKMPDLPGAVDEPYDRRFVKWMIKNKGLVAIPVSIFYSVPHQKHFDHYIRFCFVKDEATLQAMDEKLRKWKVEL
Briefly: Inhibition of human KAT1.

In the next data set the test system is Plasma. Briefly: Free plasma concentration in Sprague-Dawley rat at 10 mg/kg, sc after 0.25 hrs. The format is ADME, organism-based. As to conditions: in vivo. Further details: dose 10 mg/kg, route subcutaneous. The gist of the method:
as §3

Data set [14] in a line: Ratio of free drug level in cerebrospinal fluid to brain in Sprague-Dawley rat at 10 mg/kg, sc after 0.25 hrs. The format is ADME, organism-based. Further details: dose 10 mg/kg, route subcutaneous. The note with it: in vivo. The gist of the method: as §4
A short description of data set [15]: Fraction unbound in rat plasma at 1 uM by equilibrium dialysis method. Format: ADME, cell-free.
A further data set has as its system Brain. Briefly: Free brain concentration in Sprague-Dawley rat at 10 mg/kg, sc after 0.25 hrs. The format is ADME, organism-based. Further details: dose 10 mg/kg, route subcutaneous. The note with it: in vivo. The gist of the method:
as §3

Calls of active or inactive are those of the source. The rule behind the calls is not given here. A value given as a limit tells only on which side of the number the result lay.

Chain of Kynurenine/alpha-aminoadipate aminotransferase, mitochondrial (Rattus norvegicus, UniProt Q64602) (Q64602 whole entry): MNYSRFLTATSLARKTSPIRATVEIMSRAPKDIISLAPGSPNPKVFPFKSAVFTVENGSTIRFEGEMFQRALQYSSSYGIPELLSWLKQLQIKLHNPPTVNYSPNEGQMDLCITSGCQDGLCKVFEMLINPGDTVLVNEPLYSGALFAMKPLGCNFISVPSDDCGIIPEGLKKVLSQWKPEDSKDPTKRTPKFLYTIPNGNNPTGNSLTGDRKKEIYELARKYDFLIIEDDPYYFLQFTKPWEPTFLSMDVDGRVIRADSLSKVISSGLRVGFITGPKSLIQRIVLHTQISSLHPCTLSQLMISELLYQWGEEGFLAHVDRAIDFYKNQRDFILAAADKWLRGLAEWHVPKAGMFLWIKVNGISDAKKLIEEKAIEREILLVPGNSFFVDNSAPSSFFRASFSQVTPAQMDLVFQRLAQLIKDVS
Chain of Kynurenine--oxoglutarate transaminase 3 (Q6YP21 whole entry): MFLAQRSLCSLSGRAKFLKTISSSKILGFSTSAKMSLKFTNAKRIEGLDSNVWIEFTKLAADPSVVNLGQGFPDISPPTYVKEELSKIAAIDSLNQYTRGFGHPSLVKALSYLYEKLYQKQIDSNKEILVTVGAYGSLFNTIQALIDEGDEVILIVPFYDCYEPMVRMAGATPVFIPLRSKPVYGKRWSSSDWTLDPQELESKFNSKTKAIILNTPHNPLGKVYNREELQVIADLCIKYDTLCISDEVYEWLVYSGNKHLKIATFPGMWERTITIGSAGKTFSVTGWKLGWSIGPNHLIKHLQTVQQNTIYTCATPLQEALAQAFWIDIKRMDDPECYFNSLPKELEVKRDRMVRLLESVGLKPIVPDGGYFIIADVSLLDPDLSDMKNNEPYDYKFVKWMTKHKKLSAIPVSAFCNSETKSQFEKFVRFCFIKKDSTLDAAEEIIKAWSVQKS

Regarding `COc1cccc2c1C[C@H](N)C(=O)N2O`, the results for the IC50 in [1] and in data set [2] were > 4920 nM and 179 nM, respectively. Also, the Ratio in data set [3] was 1940 M⁻¹ s⁻¹.
As for `CON1C(=O)[C@@H](N)Cc2ccccc21`, the IC50 in [1] and in data set [2] was > 10000 nM in each case.
Turning to `N[C@H]1Cc2c(cccc2C(F)(F)F)N(O)C1=O`, the IC50 in data set [1] and in data set [2] was > 10000 nM in each case.
Consider `Cc1ccc2c(c1)N(O)C(=O)[C@@H](N)C2`, for which the IC50 in data set [1] is 368 nM; in data set [2], 37 nM. Besides, the Ratio was 590 M⁻¹ s⁻¹ in [4] and 33400 M⁻¹ s⁻¹ in data set [3].
As to `N[C@H]1Cc2cc(C(F)(F)F)ccc2N(O)C1=O`, the IC50 in data set [1] stood at 488 nM; in [2], 29 nM. Further, the Ratio in [4] came out at 102 M⁻¹ s⁻¹; in data set [3] it was 15300 M⁻¹ s⁻¹.
Regarding `N[C@H]1Cc2cc(Cl)ccc2N(O)C1=O`, the IC50 is 258 nM in data set [1] and 36 nM in data set [2]. The Ratio came to 465 M⁻¹ s⁻¹ in data set [4] and 19000 M⁻¹ s⁻¹ in data set [3].
In the case of `N[C@H]1Cc2ccccc2N(O)C1=O`, the 50% inhibitory concentration (IC50) in [1] was 263 nM; in data set [2], 23 nM; in data set [8], > 50 µM; in data set [10] it was 11 µM; in data set [13] it was 22 µM. Besides, the logD in [5] is -0.7. In addition, the values for the fraction unbound at 1 µM in data set [6] and in data set [15] were 0.393 and 0.893, respectively. Besides, the concentration at 0.25 h in data set [7] turned out to be 4.06 µM. Besides, the Ratio was 573 M⁻¹ s⁻¹ in [4], 2.7 in [9], 1.1 in data set [14] and 18500 M⁻¹ s⁻¹ in data set [3]. Moreover, in the data set with Rattus norvegicus [11], the outcome was inactive. Also, in the data set with Rattus norvegicus [12], the Activity came out at 50%. For the same molecule, the “Cp(f)” value in the data set on Plasma amounted to 10.2 µM. Besides, in the data set on Brain, the “Drug uptake(free)” value was 3.76 µM.
With `N[C@H]1Cc2ccc(Cl)cc2N(O)C1=O`, the IC50 stood at 118 nM in data set [1] and 29 nM in data set [2]. In addition, the Ratio amounted to 1170 M⁻¹ s⁻¹ in data set [4] and 28300 M⁻¹ s⁻¹ in data set [3].
Consider `N[C@H]1Cc2cccc(F)c2N(O)C1=O`, for which the figures for the IC50 in [1] and in data set [2] were 631 nM and 40 nM, respectively. In addition, the results for the Ratio in data set [4] and in data set [3] were 57 M⁻¹ s⁻¹ and 5310 M⁻¹ s⁻¹, respectively.
For `C[C@H]1c2ccccc2N(O)C(=O)[C@H]1N`, the IC50 in data set [1] was > 1330 nM.
Regarding `N[C@@H]1Cc2ccccc2N(O)C1=O`, the results for the IC50 in data set [1] and in data set [2] were 1170 nM and 219 nM, respectively.
With `N[C@H]1Cc2cccc(Cl)c2N(O)C1=O`, the results for the IC50 in data set [1] and in data set [2] were > 10000 nM and 252 nM, respectively. The Ratio in data set [3] was determined as 42 M⁻¹ s⁻¹.
As for `Cc1cccc2c1N(O)C(=O)[C@@H](N)C2`, the figures for the IC50 in [1] and in [2] were > 10000 nM and 1050 nM, respectively.
Turning to `N[C@H]1Cc2cccc(C(F)(F)F)c2N(O)C1=O`, the values for the IC50 in data set [1] and in data set [2] were > 6810 nM and 174 nM, respectively. In addition, the Ratio in [3] was 541 M⁻¹ s⁻¹.
Take `N[C@H]1Cc2ccccc2NC1=O`: the IC50 in data set [2] is > 10000 nM.
As to `Cc1cccc2c1C[C@H](N)C(=O)N2O`, the IC50 was > 10000 nM in data set [1] and 319 nM in data set [2].
Take `N[C@H]1Cc2c(F)cccc2N(O)C1=O`: the values for the IC50 in [1] and in data set [2] were 2060 nM and 45 nM, respectively. Besides, in data set [3], the Ratio is 6680 M⁻¹ s⁻¹.
For the molecule `Cc1ccc2c(c1)C[C@H](N)C(=O)N2O`, the IC50 in [1] was found to be 402 nM; in [2], 30 nM. Moreover, the values for the Ratio in data set [4] and in data set [3] were 167 M⁻¹ s⁻¹ and 11900 M⁻¹ s⁻¹, respectively.
Turning to `COc1ccc2c(c1)N(O)C(=O)[C@@H](N)C2`, the half-inhibitory concentration (IC50) turned out to be 137 nM in data set [1] and 22 nM in [2]. Moreover, the values for the Ratio in data set [4] and in [3] were 1840 M⁻¹ s⁻¹ and 31700 M⁻¹ s⁻¹, respectively.
As for `COc1cccc2c1N(O)C(=O)[C@@H](N)C2`, the figures for the IC50 in data set [1] and in [2] were > 10000 nM and 572 nM, respectively. Further, in data set [3], the Ratio was found to be 21.3 M⁻¹ s⁻¹.
Take `CC1(N)Cc2ccccc2N(O)C1=O` (configuration not stated): the IC50 in [1] and in [2] was > 10000 nM throughout.
On to `N[C@H]1Cc2c(Cl)cccc2N(O)C1=O`, for which the IC50 is > 7970 nM in data set [1] and 349 nM in [2]. The Ratio in data set [3] was 9.5 M⁻¹ s⁻¹.
